In ChEMBL document CHEMBL1145528, “Design and study of some novel ibuprofen derivatives with potential nootropic and neuroprotective properties” (Bioorg Med Chem, 2007):
Active and inactive are the calls of the source. The calls are words filed in the database; no cut-off is given here.

Tests used:
[1] = biological target: T1, Acetylcholinesterase (Rattus norvegicus) (UniProt P37136); assay: Inhibition of Fischer 344 rat brain acetylcholine esterase at 0.6 mM
T1 sequence (whole entry): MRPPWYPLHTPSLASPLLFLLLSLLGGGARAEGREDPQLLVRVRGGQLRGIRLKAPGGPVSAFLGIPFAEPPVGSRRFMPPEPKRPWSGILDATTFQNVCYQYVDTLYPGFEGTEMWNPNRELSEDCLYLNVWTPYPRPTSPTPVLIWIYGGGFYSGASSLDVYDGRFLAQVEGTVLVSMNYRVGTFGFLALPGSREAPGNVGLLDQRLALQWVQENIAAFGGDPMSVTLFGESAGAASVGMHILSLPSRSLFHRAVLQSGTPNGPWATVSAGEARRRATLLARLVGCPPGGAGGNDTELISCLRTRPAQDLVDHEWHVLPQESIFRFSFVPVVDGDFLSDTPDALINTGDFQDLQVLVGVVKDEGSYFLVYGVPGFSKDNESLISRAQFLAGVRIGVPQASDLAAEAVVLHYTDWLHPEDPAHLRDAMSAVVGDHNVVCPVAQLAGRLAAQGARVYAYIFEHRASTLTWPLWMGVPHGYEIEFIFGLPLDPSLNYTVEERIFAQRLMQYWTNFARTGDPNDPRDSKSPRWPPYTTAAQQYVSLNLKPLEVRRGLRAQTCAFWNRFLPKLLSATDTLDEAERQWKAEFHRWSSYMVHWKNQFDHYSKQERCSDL
How it was run: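 Brains from untreated rats homogenised (20 mg/mL) in 0.1 M phosphate buffer, pH 8, as the enzyme source. Acetylthiocholine is the substrate. Activity is read colorimetrically as thiocholine reacting with dithio-bisnitrobenzoic acid and followed as a time course. Percent inhibition is taken at the end of the incubation period.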

Liver microsomes = assay: Inhibition of Fe(2+)/ascorbate-induced lipid peroxidation in Fischer 344 rat hepatic microsomal membranes; type: functional; conditions: Microsome
Mus musculus [2] = assay: Anti-inflammatory activity against of FCA-induced odema in BALB/c mouse assessed as oedema inhibition at 0.30 mmol/kg, ip; type: functional
How it was run: (§1)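 FCA (0.05 mL/paw) injected intradermally into right hind paw of mice, left paw as control. Compounds suspended in water with a few drops of Tween 80, given ip 15 min before FCA. After 3 h both hind paws excised and weighed. Oedema is paw weight increase, compared with control animals given only the vehicle. Means SEM, Student's t-test.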

Mus musculus [3] = assay: Increase of oedema in BALB/c mouse with FCA-induced inflammation at 0.30 mmol/kg, ip; type: functional; how it was run: as §1
Mus musculus [4] = assay: Anti-inflammatory activity against of FCA-induced odema in BALB/c mouse assessed as oedema inhibition at 0.15 mmol/kg, ip; type: functional; how it was run: as §1
Mus musculus [5] = assay: Increase of oedema in BALB/c mouse with FCA-induced inflammation at 0.15 mmol/kg, ip; type: functional; how it was run: as §1
[6] = biological target: T2, Seed linoleate 13S-lipoxygenase-1 (Glycine max) (UniProt P08170); assay: Inhibition of soybean lipoxygenase at 0.3 mM; parameters: Activity: scale not given: the % may be the effect or the level left
T2 sequence (whole entry): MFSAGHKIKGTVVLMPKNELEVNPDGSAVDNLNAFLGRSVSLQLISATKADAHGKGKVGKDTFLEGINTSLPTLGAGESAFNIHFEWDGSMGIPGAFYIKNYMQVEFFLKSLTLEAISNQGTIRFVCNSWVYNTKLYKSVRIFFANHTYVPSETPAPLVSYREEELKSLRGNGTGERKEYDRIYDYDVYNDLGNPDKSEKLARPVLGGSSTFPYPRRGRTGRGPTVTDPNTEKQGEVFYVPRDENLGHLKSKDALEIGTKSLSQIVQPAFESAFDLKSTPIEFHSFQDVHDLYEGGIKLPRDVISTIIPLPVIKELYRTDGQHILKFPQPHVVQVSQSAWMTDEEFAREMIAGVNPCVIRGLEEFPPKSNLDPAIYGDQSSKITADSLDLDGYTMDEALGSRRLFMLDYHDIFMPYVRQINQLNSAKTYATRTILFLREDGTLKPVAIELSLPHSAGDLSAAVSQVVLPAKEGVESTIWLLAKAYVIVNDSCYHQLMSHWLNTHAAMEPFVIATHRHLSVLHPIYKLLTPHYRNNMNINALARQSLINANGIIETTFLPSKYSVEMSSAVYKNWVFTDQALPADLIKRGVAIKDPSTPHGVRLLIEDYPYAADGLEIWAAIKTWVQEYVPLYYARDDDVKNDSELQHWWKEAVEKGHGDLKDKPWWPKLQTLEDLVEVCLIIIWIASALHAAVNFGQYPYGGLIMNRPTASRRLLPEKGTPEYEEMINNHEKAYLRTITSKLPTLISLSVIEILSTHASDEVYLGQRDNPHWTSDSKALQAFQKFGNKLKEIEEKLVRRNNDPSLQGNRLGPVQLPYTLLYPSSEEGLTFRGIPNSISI
How it was run: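 Soybean lipoxygenase 250 U/mL in Tris buffer pH 9. Compounds in 60% aqueous ethanol at 0.1–0.3 mM. Reaction started with sodium linoleate 0.1 mM and followed for 7 min at 28 °C by 13-hydroperoxylinoleic acid conjugated diene absorbance at 234 nm.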

[7] = biological target: T3, Seed linoleate 13S-lipoxygenase-1 (Glycine max, UniProt P08170); assay: Inhibition of soybean lipoxygenase after 7 mins
T3 sequence (P08170 whole entry): T2 sequence (whole entry)

Rattus norvegicus [8] = assay: Total cholesterol level in Fischer 344 rat plasma at 0.3 mmol/kg, ip after 24 hrs; type: functional
How it was run: (§2)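 Compounds given ip at 0.3 mmol/kg 30 min later. Plasma total cholesterol, LDL-cholesterol and triglycerides measured in mg/dl and expressed as percent reduction against the hyperlipidemic control group. SD, Student's t-test.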

Rattus norvegicus [9] = assay: LDL level in Fischer 344 rat plasma at 0.3 mmol/kg, ip after 24 hrs; type: functional; how it was run: as §2
Rattus norvegicus [10] = assay: Triglyceride level in Fischer 344 rat plasma at 0.3 mmol/kg, ip after 24 hrs; type: functional; how it was run: as §2
Rattus norvegicus [11] = assay: Mortality rate in Fischer 344 rat at 1.6 mmol/kg, sc after 4 days; type: functional
How it was run: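 Rats receive the compound subcutaneously at 1.6 mmol/kg once daily for 4 days. Mortality, perforating gastrointestinal ulcers, melena defecation and body weight change are recorded 24 h after the last injection.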

Rattus norvegicus [12] = assay: Gastrointestinal toxicity in Fischer 344 rat assessed as gastrointestinal ulceration at 1.6 mmol/kg, sc after 4 days; type: functional
How it was run: (§3)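 Rats dosed subcutaneously at 1.6 mmol/kg once daily for 4 days. Perforating gastrointestinal ulcers, melena defecation, body weight change and mortality recorded 24 h after the last injection.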

Rattus norvegicus [13] = assay: Body weight change per 100g in Fischer 344 rat at 1.6 mmol/kg, sc after 4 days; type: functional; how it was run: as §3
Rattus norvegicus [14] = assay: Decrease in total cholesterol in Fischer 344 rat plasma at 0.3 mmol/kg, ip after 24 hrs relative to control; type: functional; parameters: scale not given: the % may be the effect or the level left; how it was run: as §2
Rattus norvegicus [15] = assay: Decrease in LDL level in Fischer 344 rat plasma at 0.3 mmol/kg, ip after 24 hrs relative to control; type: functional; parameters: scale not given: the % may be the effect or the level left; how it was run: as §2
Rattus norvegicus [16] = assay: Decrease in triglyceride level in Fischer 344 rat plasma at 0.3 mmol/kg, ip after 24 hrs relative to control; type: functional; parameters: scale not given: the % may be the effect or the level left; how it was run: as §2

Structure (SMILES) | inhibition [1] [%] | Activity (Liver microsomes) | inhibition in vivo at 300 µmol/kg (Mus musculus [2]) [%] | Activity (Mus musculus [3]) [%] | also measured
CC(C)Cc1ccc([C@H](C)C(=O)O)cc1 | 20 | inactive | – | – | –
COc1cc(C)ccc1OC(=O)C1CCCN1C(=O)C(C)c1ccc(CC(C)C)cc1 (stereo not drawn) | 80 | inactive | 43 | 49.6 | inhibition in vivo at 150 µmol/kg (Mus musculus [4]): 21%; Activity (Mus musculus [5]): 67.9%; Activity [6]: 78%; IC50 [7]: 140 µM
CC(C)Cc1ccc(C(C)C(=O)O)cc1 (stereo not drawn) [IBUPROFEN] | 20 | – | 53 | 44.6 | Activity (Rattus norvegicus [8]): 111 mg/dL; Activity (Rattus norvegicus [9]): 38 mg/dL; Activity (Rattus norvegicus [10]): 228 mg/dL; Activity (Rattus norvegicus [11]): 50%; Activity (Rattus norvegicus [12]): 88%; Activity (Rattus norvegicus [13]): -13 g; Activity (Rattus norvegicus [14]): 38%; Activity (Rattus norvegicus [15]): 32%; Activity (Rattus norvegicus [16]): 41%
CC(C)C(=O)N1CCC[C@@H]1C(=O)OCCCc1cccnc1 | – | inactive | 1 | 77 | Activity [1]: inactive
O=C(O)[C@@H]1CCCN1 | – | inactive | – | – | –
CC(C)Cc1ccc(C(C)C(=O)N2CCCC2C(=O)O)cc1 (stereo not drawn) | – | inactive | – | – | –
NCCS [CYSTEAMINE] | – | – | – | – | Activity (Rattus norvegicus [11]): 80%; Activity (Rattus norvegicus [12]): 40%; Activity (Rattus norvegicus [13]): -7 g
CC(C)Cc1ccc(C(C)C(=O)N2CCCC2C(=O)OCCCc2cccnc2)cc1 (stereo not drawn) | 64 | – | – | – | –
COc1cc(C)ccc1OC(=O)[C@H]1CCCN1C(=O)C(C)C | – | inactive | 1 | 79.3 | inhibition [6]: 42%; Activity [1]: inactive
CC(C)C(=O)N1CCCC1C(=O)O (stereo not drawn) | – | inactive | – | – | –
